# High-throughput results: PubChem BioAssay, several laboratories
# Most compounds without a hit are left out; they make up all but 4.7% or so of the library.
# KCC2 mod – KCC2 cotransporter modulators, thallium flux, primary screen, cell-based, HEK293 KCC2, FluoZin-2 fluorescence, MLSMR. Solute carrier family 12 member 5 (Homo sapiens), Q9H2X9. KCC2 cells, thallium flux FluoZin-2 fluorescence. B-score of Tl+ flux slope (higher = more flux/activation; lower = inhibition) at 10 µM. 190,000 tested, 2.2% active. AID 1456, 2008;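 active = thallium flux slope and its plate-corrected score both differing from the plate sample mean at a set confidence after two filtering rounds, in either direction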;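 note: slope of fluorescence scaled to starting intensity during 10 to 20 s after thallium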
# MrgX1 antagonist – antagonists of human MrgX1 receptor, primary screen, HEK293 cells, Fluo-4 calcium flux | B-score at 10 µM | BAM8-22 antagonism; active compounds read low | Mas-related G-protein coupled receptor member X1 (Homo sapiens), Q96LB2 | 310,000 tested, 1.3% active | AID 588676, 2011;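 active = calcium-response B-score plate-corrected more than 3 library SD below zero, starting fluorescence within 5 deviations, no agonist response on first addition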;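 note: peak minus trough fluorescence over baseline after final BAM8-22 challenge near maximal dose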
# Target sequence (Q96LB2 whole entry, looked up): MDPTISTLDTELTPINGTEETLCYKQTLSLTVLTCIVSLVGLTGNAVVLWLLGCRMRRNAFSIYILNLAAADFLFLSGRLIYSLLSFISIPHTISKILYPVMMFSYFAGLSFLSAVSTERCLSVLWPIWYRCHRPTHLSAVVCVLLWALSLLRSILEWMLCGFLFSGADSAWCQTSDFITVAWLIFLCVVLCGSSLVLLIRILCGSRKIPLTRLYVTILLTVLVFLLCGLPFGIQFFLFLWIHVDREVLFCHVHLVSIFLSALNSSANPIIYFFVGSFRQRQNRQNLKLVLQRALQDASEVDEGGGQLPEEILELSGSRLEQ
# RGS4 pot – RGS4 potentiators or activators, primary screen, cell-based, HEK293 M3R inducible RGS4, calcium flux; carbachol calcium flux Fluo4; active compounds read low; B-score at 10 µM; 310,000 tested, 0.92% active; AID 463111, 2010;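 active = B-score of the integrated calcium signal more than 4 SD below the library mean, with starting fluorescence not abnormally high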;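 note: negative B-score means reduced calcium response which marks RGS4 activation or potentiation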
#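 test system = HEK293 cells with stable M3R and inducible RGS4 | schedule = recording 10 s baseline at 1 Hz, 100 s post-agonist | technique = Fluo4-AM (2 µM) calcium-flux fluorescence, kinetic read | measure = Agonist-evoked peak-minus-minimum fluorescence over baseline, integrated ratio, B score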
# MrgX1 PAM – positive allosteric modulators of MrgX1, primary screen, HEK293 cells, Fluo-4 calcium flux | FDSS; active compounds read high | B-score at 10 µM | 310,000 tested, 0.63% active | AID 588675, 2011;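 active = plate-corrected calcium response at least 3 library SD above typical, normal starting fluorescence, not activating the receptor alone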;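 note: compound read alongside a low EC10 to EC30 dose of BAM8-22 agonist; peak minus trough fluorescence over baseline measured at the second addition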
# RGS4 inh – RGS4 inhibitors, primary screen, cell-based, HEK293 M3R inducible RGS4, calcium flux; 310,000 tested, 0.45% active; B-score at 10 µM; Fluo-4 calcium flux; active compounds read high; triggered by carbachol at its EC20; Regulator of G-protein signaling 4 (Homo sapiens), P49798;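 active = B-score, a plate-corrected calcium signal, over three deviations above library mean, with baseline fluorescence within five deviations of library mean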;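 note: RGS4 expression induced by doxycycline in cells with stable M3 receptor; B-score is computed from the integrated fluorescence ratio over baseline after carbachol; higher B-score means a larger calcium signal and so more RGS4 inhibition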
# Target sequence (P49798 whole entry, looked up): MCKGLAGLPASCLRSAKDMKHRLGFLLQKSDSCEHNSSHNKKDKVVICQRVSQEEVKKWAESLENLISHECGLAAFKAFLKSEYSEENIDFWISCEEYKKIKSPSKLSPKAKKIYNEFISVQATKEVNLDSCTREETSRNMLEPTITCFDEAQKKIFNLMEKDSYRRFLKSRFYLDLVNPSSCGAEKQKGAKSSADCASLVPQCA
# MrgX1 agonist – agonists of human MrgX1 receptor, primary screen, HEK293 cells, Fluo-4 calcium flux; 310,000 tested, 0.44% active; AID 588627, 2011; Fluo-4 calcium fluorescence, agonist mode; active compounds read high; B-score at 10 µM;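 active = calcium response B-score plate-corrected fluorescence ratio at least 3 library SD, with starting fluorescence B-score inside 5 SD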
#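 times = overnight plating, then 30 min 37 °C plus 30 min room-temperature dye loading | assay system = stable human MrgX1 HEK293 cell line | input = fifteen thousand cells per well | signal = kinetic calcium dye fluorescence, Fluo-4 NW | dosing = compound delivered in addition one of three | read-out = B-scored fluorescence response ratio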
# Numbers without * were called inactive; i = inactive; x = no result shown; ! = a repeat was not active.
SMILES,KCC2 mod,MrgX1 antagonist,RGS4 pot,MrgX1 PAM,RGS4 inh,MrgX1 agonist
Cc1oc(-c2cccs2)[n+]([O-])c1C,1.6,i,i,i,i,i
O=C(CN1C(=O)NC2(CCCC2)C1=O)N1CCN(c2ccccc2Cl)CC1,x,i,i,i,i,i
COc1cccc(-c2cc(C(=O)Nc3ccccc3)c3ccccc3n2)c1,x,i,i,i,i,i
COc1ccc(C2NC(=O)NC(c3ccccc3)=C2c2nc3ccccc3s2)cc1 (centres undefined),-0.093,i,i,i,i,i
COc1ccc(/C=N/NC(=O)C(=O)N2CCN(c3ccccc3OC)CC2)cc1,-0.059,-4.8*,i,i,i,i
Cc1ccc(CS(=O)Cc2ccc(C(=O)NCc3ccccc3Br)o2)cc1 (centres undefined),x,i,i,i,i,i
CCOc1ccc(S(=O)(=O)Nc2ccc(C(=O)NCC3(N4CCCCC4)CCCCC3)cc2)cc1,x,-9.8*,i,i,i,i
Cc1ccc(C)c(N2CCN(C(=O)c3ccc(CS(=O)Cc4ccc(Cl)cc4)o3)CC2)c1 (centres undefined),x,i,-8.5*,i,i,i
CCCCn1c(N)c(N(CCOC)C(=O)c2ccc3c(c2)C(=O)N(c2cc(C)ccc2C)C3=O)c(=O)[nH]c1=O,x,i,i,12*,i,i
CCOC(=O)c1c(NC(=O)COC(=O)CC(NC(C)=O)c2ccccc2)sc(C(=O)NC)c1C (centres undefined),x,-4.8*,i,i,i,i
O=S1OCCN1c1ccccc1 (centres undefined),x,i,i,i,i,i
CCC(C)C(NC(=O)C1CCC(C)CC1)C(=O)NCCc1ccc(S(N)(=O)=O)cc1 (centres undefined),x,i,i,i,i,i
O=C(O)CCCCCN1C(=O)/C(=C\c2ccncc2)SC1=S,0.79,i,i,i,i,34*
CCOC(=O)C1=C(COCCN)NC(C)=C(C(=O)OC)C1c1ccccc1Cl (centres undefined),x,i,i,i,i,27*!
CCc1ccc(/C=C2\SC(=S)N(CCCC(=O)Nc3ccccc3C(=O)O)C2=O)cc1,x,i,i,i,i,i
COc1ccc(C(=O)NN2CCCCC2)cc1OC,x,-5*,i,i,i,i
COC(=O)c1ccc(NC(=O)c2cc[n+](Cc3ccccc3)cc2)cc1,x,i,i,i,i,i
CCc1ccc(OCC(=O)NNC(=O)Cc2c(F)cccc2Cl)cc1,x,-6.9*,i,i,i,i
CCOC(=O)N1CCC(NC(=O)c2cc(C(=O)Nc3ccc(S(=O)(=O)N4CCCCC4)cc3)ccc2CO)CC1,0.94,i,i,i,i,i
N#C/C(=C(/O)c1cc2ccccc2o1)c1nc2ccccc2s1,-2.8,i,i,i,i,i
O=S(=O)(c1ccc(F)c(F)c1)N1CCC2(CC1)OCCO2,x,i,i,i,i,i
Nc1nc(-c2ccccc2)c(-c2ccccc2)s1,0.013,i,i,i,i,i
COc1ccc(OC)c(N(CC(=O)N2CCCCC2)S(=O)(=O)c2ccc(OC)c(OC)c2)c1,0.74,i,i,i,i,i
Cc1ccc(Nc2cnn(C34CC5CC(CC(CC(=O)O)(C5)C3)C4)c(=O)c2Cl)c(Cl)c1,0.98,i,i,i,i,i
CC(NC(=O)c1ccco1)C(=O)OCC(=O)c1ccc(Cl)s1 (centres undefined),-2.2,i,i,i,i,i
SMILES,KCC2 mod,MrgX1 antagonist,RGS4 pot,MrgX1 PAM,RGS4 inh,MrgX1 agonist
Cc1ccc(O)c(Sc2cc(C)ccc2O)c1,0.14,i,i,i,i,29*
CSc1ccc(Cl)c(C(=O)OCC(=O)N2CCOCC2)c1,x,i,i,i,i,i
Cc1nnc(SCC(=O)Nc2cc(C(F)(F)F)ccc2N2CCOCC2)o1,0.61,i,i,i,i,i
CC(NCc1cccnc1)c1ccccc1 (centres undefined),x,i,i,i,i,i
CC1(C)CC(=O)C(C2C3=C(CC(C)(C)CC3=O)Oc3ccc4ccccc4c32)C(=O)C1 (centres undefined),-0.0015,i,i,i,i,40*
CCN1C(=O)N/C(=C/c2ccc(C)o2)C1=O,-0.1,i,i,i,i,i
N#CC1=C(N)SC(N)=C(C#N)C1c1ccoc1,0.19,i,i,i,i,37*
Cc1ccc2oc(-c3ccc(C)c(NC(=O)Cc4cccs4)c3)nc2c1,0.32,i,i,i,i,i
COn1c(SC(C)C)nc2ccccc2c1=O,0.23,i,i,9.2*,i,i
O=C(CSCc1cnn(-c2ccccc2)c1-n1cccc1)NCc1ccc2c(c1)OCO2,-0.12,x,-7.3*,x,i,x
CCOc1cc(CNC2CCCC2)c(Cl)cc1OCC(=O)Nc1ccccc1,-0.47,i,-7.2*,i,i,i
CN1C(=O)S/C(=C/c2ccccc2OCc2ccc(C(=O)O)cc2)C1=O,-4.3*,i,i,i,i,i
Cc1c(N=Cc2c(O)n(C)c(=O)c3ccccc23)c(=O)n(-c2ccccc2)n1C,-0.4,i,-7.2*,i,i,i
COc1ccc(C(=O)NC(=S)NNC(=O)Cc2cccs2)cc1,1.2,i,i,i,i,55*
O=C(O)CN1C(=O)/C(=C/c2ccc(N3CCCCC3)o2)SC1=S,0.55,i,i,i,i,i
CCOC(=O)c1sc2nc(C)nc(NCc3ccc(F)cc3)c2c1C,x,i,i,i,i,i
Cc1oc(-c2cccc(Cl)c2)nc1CN1CCCC(C(=O)NC(C)c2ccc3c(c2)OCCO3)C1 (centres undefined),x,i,-7*,i,i,i
COc1ccc(NC(=O)NNC(=O)CCc2ccc(O)c(O)c2)cc1OC,x,i,i,i,i,i
